# Shown are actives, neighbours in structure and some others; about 2.1% of the full set was active somewhere.
# A3G deaminase: APOBEC3G (human) deaminase inhibition; Q9HC16; recombinant A3G, ssDNA deamination FAM/TAMRA fluorescence; inhibition, % at 20 µM; hit rate 0.28% among 330,000; AID 493012;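 active means inhibition of at least 40% at 20 µM, with no more than 30% in the related APOBEC3A deaminase screen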;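 further: plate controls were DMSO wells with A3G for no effect and wells lacking A3G enzyme for full effect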
# Target sequence (Q9HC16 whole entry, looked up): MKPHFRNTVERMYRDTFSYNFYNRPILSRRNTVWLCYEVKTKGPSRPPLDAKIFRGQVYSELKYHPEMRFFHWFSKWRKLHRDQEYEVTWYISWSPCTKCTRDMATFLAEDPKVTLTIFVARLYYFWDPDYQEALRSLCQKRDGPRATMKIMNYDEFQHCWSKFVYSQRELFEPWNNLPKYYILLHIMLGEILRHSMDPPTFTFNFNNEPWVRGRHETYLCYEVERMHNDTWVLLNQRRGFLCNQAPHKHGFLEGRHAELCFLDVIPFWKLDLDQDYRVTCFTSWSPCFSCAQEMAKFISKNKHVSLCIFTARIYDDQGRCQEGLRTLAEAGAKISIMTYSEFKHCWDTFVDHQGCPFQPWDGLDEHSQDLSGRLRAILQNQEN
# ARFGAP1 inh: inhibits rat ARF GTPase activating protein 1 | Q62848 | Arfgap1-stimulated ARF1 GTP hydrolysis, GDP FP detection | inhibition, % at 16.5 µM | hit rate 0.26% among 360,000;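 active means inhibition above a per-plate limit, mean inhibition of low control wells plus 3 SD, cut at about 25% in these data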;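 further: 0% = DMSO wells with enzyme and 100% = wells lacking Arfgap1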
# Target sequence (Q62848 1-136 limits assumed): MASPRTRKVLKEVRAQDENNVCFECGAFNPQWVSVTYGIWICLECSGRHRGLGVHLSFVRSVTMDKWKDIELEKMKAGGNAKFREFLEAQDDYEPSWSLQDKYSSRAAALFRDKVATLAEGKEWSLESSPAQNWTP
#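 Material: truncated rat Arfgap1 GAP domain; Incubation: compound-enzyme preincubation 20 min, reaction 120 min, detection 60 min, 25 °C; Read-out: percent inhibition of Arfgap1-stimulated GTP hydrolysis; Technique: FP, GDP Alexa 633 tracer displaced from anti-GDP antibody, 620/688 nm; Controls: No-Arfgap1 wells (100%) versus DMSO full-reaction wells (0%); Replication: single well per compound.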
# SUMO Mot1 rescue: inhibitors of SUMOylation pathway: yeast Mot1-301 growth rescue; S. cerevisiae Mot1-301 growth rescue, ATP luminescence, 38.5C; percent above DMSO median, 100 means doubled; growth rescue, % at 18.8 µM; hit rate 1% among 320,000;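 active means every valid replicate shows activation above 250% relative to neutral control wells; inactive means the rest, any valid replicate at or below 250%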;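 further: OY570 slx delta 5 strain wells were the positive control but not used for scaling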
# C2C12 statin: suppression of simvastatin myotoxicity | C2C12 myotubes + simvastatin, ATP luminescence, 48 h; scaled: DMSO 0, geranylgeraniol control 100 | rescue of ATP level, % at 7.49 µM | hit rate 0.78% among 330,000 | AID 602340;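 active means mean ATP rescue above about 67%, or every replicate alone reaching that limit, limit read from the data, passing the limit was not always enough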;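 further: myotubes were challenged with 10 µM simvastatin during compound exposure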
# ASAP1 GAP inh: inhibitors of human ASAP1 ArfGAP activity. ASAP1-stimulated ARF1 GTP hydrolysis, GDP FP detection. inhibition, % at 16.5 µM. hit rate 0.19% among 360,000. AID 624377; in the data active means inhibition above about 25%;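 further: 0% = vehicle with enzyme and substrate and 100% = no enzyme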
# APOBEC3A inh: inhibitors of human APOBEC3A DNA deaminase; hit rate 0.41% among 330,000; recombinant A3A, FAM/TAMRA ssDNA deamination fluorescence; inhibition, % at 20 µM; P31941;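 active means at least 40% inhibition at 20 µM here, with at most 30% in a related deaminase screen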;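 further: plate controls were A3A with DMSO for no effect and wells lacking A3A enzyme for full effect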
# Yeast Mot1 SUMO: yeast SUMO pathway inhibition in dose response; shares compounds with SUMO Mot1 rescue; AID 493004; growth activity, percent, % at 42 µM; S. cerevisiae Mot1-301 galactose growth, ATP luminescence, 24 h; -100 = growth of slx-deleted rescue strain; 2,300 tested, under 10 active;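 active means Signal drops as the depositor expects, and the fitted half-maximal dose is no more than ten times the top valid tested dose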;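 further: more negative values mean stronger growth rescue toward the control strain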
# * marks the source's active call; other numbers are inactive results; i = inactive; / = not tested or not shown; + = active, no number; ! = repeats disagree.
SMILES,A3G deaminase,ARFGAP1 inh,SUMO Mot1 rescue,C2C12 statin,ASAP1 GAP inh,APOBEC3A inh,Yeast Mot1 SUMO
COc1cccc(/C=N/NC(=O)CNC(=O)c2ccco2)c1O,-4,2,400*,6,6,-5,-1
CC1CC(C)(C)N(C(=O)CN2C(=O)CCC2=O)c2ccccc21 (centres undefined),-2,7,371*,-12,4,1,0
COc1ccc(NC(=O)C(c2ccccc2)N2CCN(c3ccccn3)CC2)cc1Cl (centres undefined),-7,3,755*,/,20,-3,1
CCC(=O)Nc1ccc2c(c1)C(=O)N(C)[C@H]1CC[C@H](CC(=O)NCc3ccccc3Cl)O[C@@H]1CO2,/,/,/,14,/,/,/
Cc1ccc(/C=C/C(=O)O)cc1S(=O)(=O)N(CCO)CCO,-5,6,390*,/,7,-2,0
Cc1nnc(C)n1/N=C/c1cc2ccccc2nc1Cl,-2,-3,608*,10,-5,4,0
CCNC(=O)Nc1ccc2c(c1)C(=O)N(C)[C@H]1CC[C@@H](CC(=O)NCCOC)O[C@@H]1CO2,/,/,/,-7,/,/,/
CCOc1ccc(Br)cc1S(=O)(=O)N1CCC(C(N)=O)CC1,-15,3,438*,0,-9,2,0
CN1CCCC1(C)C(=O)Nc1ccc(-n2cccc2)cc1 (centres undefined),/,-7,/,3,-7,/,/
C/C(CC(=O)NC1CCCCC1)=N\NC(=O)Cc1ccc(-c2ccccc2)cc1,-3,6,437*,/,7,-2,0
CN1CCCC(n2nc(Cc3ccc(Cl)cc3)c3ccccc3c2=O)CC1 (centres undefined),-8,2,396*,-16,-24,-3,0
NCC[C@H]1CC[C@H](NS(=O)(=O)Cc2ccccc2)[C@@H](CO)O1,/,/,/,-7,/,/,/
CCOc1ccc(S(=O)(=O)N2CCN(CC(O)COc3cccc([N+](=O)[O-])c3)CC2)cc1 (centres undefined),-13,7,588*,17,8,-5,0
CC1=C(C)CS(=O)N(S(=O)(=O)c2ccc(Cl)cc2)C1 (centres undefined),8,0,724*,16,-11,-9,-1
O=S(=O)(Cc1cc(-c2ccccc2)no1)c1ccccc1,-13,-10,643*,/,-1,2,0
O=C(Nc1ccccc1F)C1CCN(C(=O)Cc2ccccc2)CC1,1,3,684*,7,8,-1,0
O=C(/C=C/c1ccc(Cl)cc1)NCc1ccncc1,-1,-1,566*,1,11,1,1
CNC(=O)C[C@@H]1CC[C@@H]2[C@@H](COc3ccc(NC(=O)c4ccccc4Cl)cc3C(=O)N2C)O1,/,/,/,-3,/,/,/
O=C(/C=C/NNC(=O)c1ccc(Br)cc1)c1ccccc1,-6,-8,399*,12,0,1,1
C[C@@H]1CN([C@@H](C)CO)C(=O)c2cc(NC(=O)Nc3ccc(C(F)(F)F)cc3)ccc2O[C@H]1CN(C)Cc1ccc(C(=O)Nc2ccccc2N)cc1,/,/,/,49,/,/,/
Cc1cccn2c(=O)c3cc(C(=O)NCCc4ccccc4)sc3nc12,-4,-1,798*,-45,-7,0,0
CC(C)CC(NC(=O)C1CCC(C)CC1)C(=O)NCc1cccnc1 (centres undefined),-2,-5,11,-1,10,-2,/
COc1cc(OC)cc(-c2ncc3ccccn23)c1,0,15,21,-8,-12,-9,/
N#CC1=C(N)Oc2cc(O)ccc2C1c1cccs1 (centres undefined),-8,-2,84,20,-2,-5,/
O=c1c2ccccc2c2ccccc2c(=O)n1-c1ccccc1,-4,-9,413*,/,10,0,0
SMILES,A3G deaminase,ARFGAP1 inh,SUMO Mot1 rescue,C2C12 statin,ASAP1 GAP inh,APOBEC3A inh,Yeast Mot1 SUMO
CCOC(=O)c1cc([N+](=O)[O-])c([N+](=O)[O-])cc1NC(C)=O,/,2,487*,-4,5,/,0
CN1C[C@@H]2[C@H](c3ccccc31)[C@H](CO)N2C(=O)C1CCCC1,/,/,/,-98,/,/,/
Cn1c(=O)[nH]c(=O)c2c1nc(Sc1ccccc1)n2CCc1ccccc1,-6,-5,614*,-5,-3,-2,0
CCOC(=O)c1c(NC(=O)CNCCO)sc(C)c1C,-4,-9,-4,-4,-4,-3,/
O=c1c2c3c(sc2n2cnnc2n1-c1ccccc1)N(Cc1ccccc1)CCC3,0,/,445*,/,/,-2,0
COC(=O)C[C@@H]1CC[C@@H]2[C@@H](COc3ccc(NC(=O)NCc4ccccc4)cc3C(=O)N2C)O1,/,/,/,-3,/,/,/
Cc1ccc(NC(=O)/C=N/OCC(=O)NCc2ccccc2Cl)cc1,-2,10,464*,/,0,7,0
CN=C(Nc1cccnc1)c1ccccc1,-7,11,421*,1,-17,-2,0
CC(C)CNc1nc(S(=O)(=O)c2ccccc2)c(Cl)s1,-10,10,-11,0,-22,4,/
CCN(CC(=O)Nc1ccc(OC)cc1)C(=O)c1cc([N+](=O)[O-])ccc1N1CCOCC1,-7,3,10,0,-7,0,/
CC=Cc1ccc2n(c1=O)C[C@H]1[C@H](CO)[C@@H](C(=O)NCC3CC3)[C@@H]2N1CCC (mixture of isomers),/,/,/,-2,/,/,/
CCOc1ccccc1Nc1nnc(SCc2nnc(-c3cc(OC)c(OC)c(OC)c3)o2)s1,-11,16,608*,/,-7,-7,0
COCC#Cc1ccc2c(c1)O[C@@H](CN(C)S(=O)(=O)c1ccc(OC)cc1)[C@H](C)CN([C@H](C)CO)S2(=O)=O,/,/,/,-35,/,/,/
CN1C(=O)c2cc(NC(=O)C3CCOCC3)ccc2OC[C@@H]2O[C@H](CC(=O)NCC3CCCCC3)CC[C@@H]21,/,/,/,27,/,/,/
COc1nnc(-c2ccc(N3CCOCC3)c(NC(C)=O)c2)c2ccccc12,-8,-10,341,/,4,-3,/
O=C(C[C@H]1CC[C@H]2[C@@H](COC[C@@H](O)CN2Cc2ccccc2)O1)NCCc1ccccc1,/,/,/,0,/,/,/
Cc1ccc(NC2c3ncccc3C(=O)N2C2CCCCC2)cc1C (centres undefined),-1,-12,395*,-11,2,1,-1
C/C(NCc1ccccc1)=C(\C#N)C(=O)NCc1ccccc1,-8,-5,-5,-20,-5,-4,/
CO[C@@H]1CN(C)C(=O)c2ccc(NC(=O)C3CCOCC3)cc2OC[C@@H](C)N(S(=O)(=O)c2ccc(C)cc2)C[C@H]1C,/,/,/,10,/,/,/
CCOC(=O)c1sc(NC(=O)CSc2n[nH]c(-c3ccc(Cl)cc3Cl)n2)c(C#N)c1C,-4,5,459*,0,-8,-2,0
Nc1ccccc1N=c1ssnc1Cl,/,10,/,/,-9,/,/
